This note sets out measurements from ChEMBL document CHEMBL1177850, “Design, synthesis and antiproliferative activity of styryl lactones related to (+)-goniofufurone” (Eur J Med Chem, 2010).

pIC50: −log10 of the molar value. Where only a bound is given, the exact number is not on record here.

Common to all, as to type: functional, cell-based
For one experiment, the system named is HeLa. Put plainly: Antiproliferative activity against human HeLa cells after 72 hrs by MTT assay. The method in brief:
(§1)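 Seeded at 5 × 10^3 cells/well in 96-well plates after harvesting in exponential growth and trypan blue counting. MRC-5 are normal foetal lung fibroblasts. Exposure was 72 h, with MTT colorimetric read-out. Results are means (SD) of three independent experiments done in quadruplicate.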
A general note: Tetrazolium dyes change colour on reduction, which living cells bring about.

In the next experiment the test system is MRC5. The experiment can be described thus: Antiproliferative activity against human MRC5 cells after 72 hrs by MTT assay. The note with it: MRC5, 72 h. The method in brief: as §1
A further experiment deals with Raji. The experiment can be described thus: Antiproliferative activity against human Raji cells after 72 hrs by MTT assay. The method in brief:
(§2)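 Exponentially growing cells were counted by trypan blue exclusion and seeded at 10^4 cells/well in 96-well plates to keep growth logarithmic. Cells were exposed to compound for 72 h, then read by tetrazolium (MTT) colorimetry. Values are means (SD) of three independent experiments, each in quadruplicate.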

Another experiment concerns HL-60. Put plainly: Antiproliferative activity against human HL60 cells after 72 hrs by MTT assay. To be noted: HL-60, 72 h. The method in brief: (§3)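 Exponentially growing cells were counted by trypan blue exclusion and seeded at 10^4 cells/well in 96-well plates to keep growth logarithmic. Cells were exposed to compound for 72 h, then read by tetrazolium (MTT) colorimetry. IC50 is the concentration giving 50% growth inhibition versus untreated control. Values are means (SD) of three independent experiments, each in quadruplicate.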

The test system of another experiment is Jurkat. Put plainly: Antiproliferative activity against human Jurkat cells after 72 hrs by MTT assay. The gist of the method:
as §3

The subject of the next experiment is K562. Put plainly: Antiproliferative activity against human K562 cells after 72 hrs by MTT assay. To be noted: K562, 72 h. The gist of the method:
as §2

As a reminder, the pIC50 is −log10 of the IC50, conventionally taken in molar units. Higher therefore signals a low IC50. Take `O=C1C[C@H]2O[C@H]([C@H](OC(=O)c3ccccc3)c3ccccc3)[C@H](O)[C@H]2O1`: the pIC50 with HeLa was 5.24; with MRC5, less than 4.00; with Raji, 6.00; in the experiment with HL-60, 6.92; in the experiment on Jurkat it was 6.44; in the experiment with K562 it was 6.64.

On to `O=C1CC[C@@H]([C@@H](O)[C@H](O)[C@H](O)c2ccccc2)O1`, for which the pIC50 was 5.63 with HeLa; less than 4.00 in the experiment on MRC5; 5.66 with Raji; 7.05 in the experiment on HL-60; 5.65 in the experiment with Jurkat; 6.27 in the experiment on K562.

Take `O=C1CC2O[C@H](Cc3ccccc3)C(O)C2O1` (single isomer, unassigned): the pIC50 was 5.35 in the experiment with HeLa; less than 4.00 in the experiment on MRC5; 5.99 in the experiment on Raji; 4.36 in the experiment with HL-60; 5.60 in the experiment on Jurkat; 6.29 with K562.

Regarding `O=C1C[C@H]2O[C@H]([C@H](O)c3ccccc3)[C@H](O)[C@H]2O1`, the pIC50 was 5.08 with HeLa; less than 4.00 in the experiment on MRC5; 4.73 in the experiment on Raji; less than 4.00 with HL-60; 4.49 in the experiment on Jurkat; 6.39 in the experiment on K562.

For the compound `O=C(/C=C/c1ccccc1)O[C@H](c1ccccc1)[C@H]1O[C@@H]2CC(=O)O[C@@H]2[C@H]1O` [(+)-CRASSALACTONE C], the pIC50 in the experiment on MRC5 is less than 4.00; in the experiment on HL-60, less than 4.00; in the experiment on K562, 5.45.
